Data as given in article PMC9616053 (ACS chemical neuroscience, 2022).
*1 amine or outer side, *2 acyl side, *3 side chain or, on linkers, in order; H or OH if unused. Where a SMILES comes first, the peptide text is derived from it. [ ]: non-standard residue; d: D form. X1 = Cc1ccc2c(c1)CCN([*:1])[C@@H]2C(=O)[*:2]

What was measured:
[1] = molecular target: T1, Casp1 (Homo sapiens, UniProt P29466); test: in vitro caspase panel assay, Casp1; format: biochemical
T1 sequence (P29466 120-297 limits assumed): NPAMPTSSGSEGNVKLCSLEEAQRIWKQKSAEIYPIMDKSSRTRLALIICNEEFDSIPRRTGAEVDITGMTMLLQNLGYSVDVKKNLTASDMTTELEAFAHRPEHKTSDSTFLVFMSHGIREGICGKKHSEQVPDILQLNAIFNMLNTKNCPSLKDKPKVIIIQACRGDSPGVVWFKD
T1 sequence (P29466 317-404 limits assumed): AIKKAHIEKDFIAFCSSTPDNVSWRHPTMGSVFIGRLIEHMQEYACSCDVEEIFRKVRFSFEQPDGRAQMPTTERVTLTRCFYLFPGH

[2] = test system: primary hippocampal neurons from transgenic mice overexpressing P301S tau; test: mEPSC recording in primary hippocampal neurons from PS19; format: cell-based, mouse; conditions: 10 μM, 3 days; for average frequency of mEPSCs: six groups
[3] = molecular target: T2, Casp2-mediated cleavage of tau at D314 (Homo sapiens, UniProt P42575); test: in vitro caspase-2-catalyzed tau cleavage assay; format: biochemical
T2 sequence (P42575 170-325 limits assumed): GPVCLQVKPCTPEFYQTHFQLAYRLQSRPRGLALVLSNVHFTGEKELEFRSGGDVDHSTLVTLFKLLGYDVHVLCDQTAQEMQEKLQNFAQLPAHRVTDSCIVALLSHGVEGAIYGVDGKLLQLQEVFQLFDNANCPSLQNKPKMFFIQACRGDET
T2 sequence (P42575 348-452 limits assumed): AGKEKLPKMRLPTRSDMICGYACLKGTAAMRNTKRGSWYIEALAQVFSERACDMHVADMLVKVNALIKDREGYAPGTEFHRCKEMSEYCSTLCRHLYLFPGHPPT

[4] = molecular target: T3, Casp7 (Homo sapiens, UniProt P55210); test: in vitro caspase panel assay, Casp7; format: biochemical
T3 sequence (P55210 24-198 limits assumed): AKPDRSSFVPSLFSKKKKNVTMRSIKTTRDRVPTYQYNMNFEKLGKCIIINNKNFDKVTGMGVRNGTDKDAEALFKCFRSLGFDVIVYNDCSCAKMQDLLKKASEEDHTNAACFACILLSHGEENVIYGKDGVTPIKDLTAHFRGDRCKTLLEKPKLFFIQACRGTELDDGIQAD
T3 sequence (P55210 207-303 limits assumed): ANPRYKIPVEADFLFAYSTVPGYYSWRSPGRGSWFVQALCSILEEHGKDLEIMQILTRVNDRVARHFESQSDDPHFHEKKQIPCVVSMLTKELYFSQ

[5] = molecular target: T4, Casp9 (Homo sapiens, UniProt P55211); test: in vitro caspase panel assay, Casp9; format: biochemical
T4 sequence (P55211 1-315 limits assumed): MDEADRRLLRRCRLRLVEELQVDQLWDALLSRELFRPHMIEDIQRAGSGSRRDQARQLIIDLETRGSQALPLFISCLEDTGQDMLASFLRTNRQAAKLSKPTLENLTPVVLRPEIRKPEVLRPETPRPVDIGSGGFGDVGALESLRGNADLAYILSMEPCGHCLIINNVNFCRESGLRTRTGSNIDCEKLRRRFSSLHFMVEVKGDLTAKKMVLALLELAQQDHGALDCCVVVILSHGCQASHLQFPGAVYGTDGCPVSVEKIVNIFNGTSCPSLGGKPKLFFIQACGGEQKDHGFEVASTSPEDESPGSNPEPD
T4 sequence (P55211 331-416 limits assumed): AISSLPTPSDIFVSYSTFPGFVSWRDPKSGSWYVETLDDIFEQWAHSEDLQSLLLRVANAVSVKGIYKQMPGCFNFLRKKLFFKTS

[6] = test system: cultured rat hippocampal neurons expressing P301S tau; format: cell-based; conditions: 10 μM for 3 days, versus untreated wild-type and P301S tau neurons
Method in brief: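 Primary hippocampal cultures from Sprague-Dawley rat pups at postnatal day 0 or 1. At 5–7 DIV, neurons were co-transfected with plasmids for DsRed (morphology label) and GFP-tagged wild-type or P301S tau. Test compound was added at 17–18 DIV for 3 days. Live neurons were imaged at 20–21 DIV.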

[7] = molecular target: T5, Casp3 (Homo sapiens, UniProt P42574); test: fluorescence-based in vitro biochemical; conditions: for Casp2 Selectivity, Ki (Casp3) / Ki (Casp2): Table 1
T5 sequence (P42574 29-175 limits assumed): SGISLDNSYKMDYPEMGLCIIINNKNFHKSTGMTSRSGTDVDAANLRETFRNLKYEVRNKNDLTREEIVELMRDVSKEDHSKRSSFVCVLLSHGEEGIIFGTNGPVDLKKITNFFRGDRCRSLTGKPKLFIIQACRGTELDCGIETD
T5 sequence (P42574 176-277 limits assumed): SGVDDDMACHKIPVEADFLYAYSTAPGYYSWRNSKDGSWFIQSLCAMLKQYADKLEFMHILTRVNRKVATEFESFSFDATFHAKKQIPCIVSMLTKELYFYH

[8] = molecular target: Cathepsin B (Homo sapiens, UniProt P07858); test: Cathepsin B inhibition; format: biochemical
[9] = molecular target: Thrombin a (Homo sapiens, UniProt P00734); test: Thrombin a inhibition; format: biochemical
[10] = molecular target: T6, Casp6 (Homo sapiens, UniProt P55212); test: in vitro caspase panel assay, Casp6; format: biochemical
T6 sequence (P55212 24-179 limits assumed): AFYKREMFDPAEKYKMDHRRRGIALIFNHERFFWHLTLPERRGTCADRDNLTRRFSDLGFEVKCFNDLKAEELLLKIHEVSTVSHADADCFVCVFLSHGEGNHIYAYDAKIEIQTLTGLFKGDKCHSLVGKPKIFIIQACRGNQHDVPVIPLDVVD
T6 sequence (P55212 194-293 limits assumed): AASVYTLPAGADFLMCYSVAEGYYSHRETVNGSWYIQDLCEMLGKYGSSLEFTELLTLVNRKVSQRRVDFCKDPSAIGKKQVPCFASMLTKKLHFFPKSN

[11] = molecular target: T7, Casp2 (Homo sapiens, UniProt P42575); test: fluorescence-based in vitro biochemical
T7 sequence (P42575 170-325 limits assumed): T2 sequence (P42575 170-325 limits assumed)
T7 sequence (P42575 348-452 limits assumed): T2 sequence (P42575 348-452 limits assumed)

| SMILES | Ki [1] [µM] | selectivity Casp2 versus Casp1 [1] [fold] | average amplitude of mEPSC responses, Tau −/+ versus Tau −/− neurons [2] | cumulative curve of mEPSC amplitudes, Tau −/+ compared with Tau −/− [2] | average frequency of mEPSCs [2] | IC50 [3] [µM] | Ki [4] [µM] | selectivity Casp2 versus Casp7 [4] [fold] | Ki [5] [µM] | selectivity Casp2 versus Casp9 [5] [fold] | density of dendritic spines [6] | Ki [7] [µM] | Casp2 Selectivity, Ki (Casp3) / Ki (Casp2) [7] | IC50 [8] [µM] | activity at cathepsin B [8] | IC50 [9] [µM] | activity at thrombin [9] | Ki [10] [µM] | selectivity Casp2 versus Casp6 [10] [fold] | Ki [11] [µM] |
| --- | --- | --- | --- | --- | --- | --- | --- | --- | --- | --- | --- | --- | --- | --- | --- | --- | --- | --- | --- | --- |
| Cc1ccc2c(c1)CCN(C(=O)[C@@H](NC(=O)[C@H](CCCC(=O)O)NC(=O)[C@@H]1Cc3ccccc3N1)C(C)C)[C@@H]2C(=O)N[C@H](C#N)CC(=O)O [Compound 1, (S)-6-(((S)-1-((S)-1-(((S)-2-carboxy-1-cyanoethyl)carbamoyl)-6-methyl-3,4-dihydroisoquinolin-2(1H)-yl)-3-methyl-1-oxobutan-2-yl)amino)-5-((S)-indoline-2-carboxamido)-6-oxohexanoic acid] | > 100 | > 2000 | do not differ significantly | not significantly shifted | no significant differences | 2.02 | 15.8 | > 2000 | > 31.6 | > 2000 | no significant differences | 0.933 | 123 | 18.6 | weak activity | > 100 | weak activity | > 100 | > 2000 | 0.00759 |
| CC(=O)N[C@H](C(=O)N[C@@H](CC(=O)O)C(=O)N[C@H](C(=O)N1CCc2cc(C)ccc2[C@H]1C(=O)N[C@H](C=O)CC(=O)O)C(C)C)C(C)C [Compound 2b, (S)-3-((S)-2-acetamido-3-methylbutanamido)-4-(((S)-1-((S)-1-(((S)-1-carboxy-3-oxopropan-2-yl)carbamoyl)-6-methyl-3,4-dihydroisoquinolin-2(1H)-yl)-3-methyl-1-oxobutan-2-yl)amino)-4-oxobutanoic acid] (Ac-VDV[X1]D-aldehyde) | 2.75 | – | – | shifted to the left but less markedly | no significant differences | – | > 31.6 | – | > 31.6 | – | – | – | 70 | 38 | – | – | – | > 100 | – | – |
